Reference: ChEMBL document CHEMBL1124868, “Synthesis and anti-HIV-1 activity of 2'-"up"-fluoro analogues of active anti-AIDS nucleosides 3'-azido-3'-deoxythymidine (AZT) and 2',3'-dideoxycytidine (DDC)” (J Med Chem, 1990)
Values joined by “and” are separate entries in the source; they are usually repeats but may differ in a detail not shown here. Equal entries are not always repeated.

Columns and labels:
MT4 [1] = experiment: Cytotoxicity was tested in MT-4 cells by the XTT-microculture tetrazolium assay.; assay type: functional, cell-based; conditions: Homo sapiens
Summary of the method: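 MT4 cells exposed in duplicate in 96-well plates to at least five concentrations for 4 days. PMS-XTT (0.075 mM PMS with 1 mg/mL XTT in serum-free medium) added, then 6 h at 37 °C before reading. IC50 derived by median-effect plot analysis.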

[2] = Selectivity ratio to IC50 of MT4 cells and EC50, anti-HIV activity of MT-4 cells; assay type: functional
Summary of the method: (§1)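 Selectivity ratio is the cytotoxic IC50 (MT4 or HL60 cells, […]) divided by the anti-HIV-1 EC50 from P24 ELISA or RT assay in infected MT4 cells.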

MT4 [3] = experiment: AntiHIV-1 activity measured in MT-4 cells at 5 to 6 different concentrations, using the reverse transcriptase (RT) assay; assay type: functional, cell-based; conditions: Homo sapiens
Summary of the method: (§2)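 MT4 cells infected with HIV-1 at 200 TCID50 per 10^6 cells, adsorbed 1 h at 37 °C, 5% CO2, washed, resuspended at 10^6 cells/3 mL. Compounds added immediately at five to six concentrations. After 5 days at 37 °C, cell-free supernatant assayed for P24 core antigen by ELISA kit or for RT activity. EC50 from median-effect plot analysis against untreated infected controls.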

[4] = Selectivity ratio to IC50 of HL60 cells and EC50, anti-HIV activity of MT-4 cells; assay type: functional, HL-60; summary of the method: as §1
HL-60 = experiment: Cytotoxicity was tested in HL60 cells by the trypan blue exclusion assay.; assay type: functional, cell-based; conditions: Homo sapiens
Summary of the method: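 HL60 cells exposed to at least five compound concentrations plus no-drug control, in duplicate in 96-well plates. Growth inhibition counted by trypan blue exclusion on a hemocytometer. IC50 derived by median-effect plot analysis.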

MT4 [5] = experiment: AntiHIV-1 activity measured in MT-4 cells at 5 to 6 different concentrations, using the P24 antigen enzyme-linked immunosorbent assay (ELISA).; assay type: functional, cell-based; conditions: Homo sapiens; summary of the method: as §2

SMILES | IC50 (MT4 [1]) | Selectivity ratio [2] | EC50 (MT4 [3]) | Selectivity ratio [4] | IC50 (HL-60) | EC50 (MT4 [5])
Nc1ccn([C@@H]2O[C@H](CO)C[C@@H]2F)c(=O)n1 | 1.48 mM | 328 and 343 | 2540 nM | 266 and 278 | 707 µM | 2660 nM
Nc1ccn([C@H]2CC[C@@H](CO)O2)c(=O)n1 [ZALCITABINE] | – | 1326 and 1304 | 240 nM | 424 and 417 | 100 µM | 236 nM
Cc1cn([C@@H]2O[C@H](CO)[C@@H](N=[N+]=[N-])[C@H]2F)c(=O)[nH]c1=O | – | 1.26 and 2.06 | 103000 nM | 2.62 and 4.27 | 440 µM | 168000 nM
Cc1cn([C@H]2C[C@H](N=[N+]=[N-])[C@@H](CO)O2)c(=O)[nH]c1=O [ZIDOVUDINE] | – | 8833 and 11778 | 4.5 nM | 16000 and 21333 | 96 µM | 6 nM
